Measurements as given in ChEMBL document CHEMBL5724801, “EUbOPEN Chemogenomics Library - Multiplex” (2024).
Values joined by “and” are separate entries in the source; they are usually repeats but may differ in a detail not shown here. Equal values may be shown once.

Test system: Fibroblast
Assay: Multiplex assay against human fibroblast
Assay type: toxicity, cell-based
Summary of the method: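 With compound added, live cells were imaged on a CQ1 microscope at 37°C and 5% CO2; staining with Hoechst33342, BioTracker Green Microtubule Cytoskeleton Dye, MitoTracker Red and Annexin V Alexa Fluor 680 had been done at seeding. The CellPathfinder machine-learning gating scheme split cells into Hoechst high-intensity objects or normal cells, normal cells into healthy, pyknosed or fragmented nuclei, and pyknosed cells into mitotic or apoptotic. The tubulin, mitochondrial-mass and membrane-permeability phenotypes are per cents of healthy-nucleus cells.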

[1] = 12 h, 1 µM, compound concentration 1 uM
[2] = 12 h, 10 µM, compound concentration 10 uM
[3] = 24 h, 1 µM, compound concentration 1 uM
[4] = 24 h, 10 µM, compound concentration 10 uM
[5] = 48 h, 1 µM, compound concentration 1 uM
[6] = 48 h, 10 µM, compound concentration 10 uM

**Q.** How did the “Population Apoptotic (%)” value [1] turn out when CN(C)CCOc1ccc(/C(=C(/CCCO)c2ccccc2)c2ccc(O)cc2)cc1 was run?
**A.** Its value is 9.46% and 11.76%.

**Q.** What about the “Population Fragmented Nuclei (%)” value [1] of the same molecule?
**A.** Its value is 12.72% and 6.58%.

**Q.** What about the “Population Healthy Nuclei (%)” value [1] of the same molecule?
**A.** The value was 54.82% and 78.51%.

**Q.** What about the “Population Hoechst High Intensity Objects (%)” value [1] of the same molecule?
**A.** Its value is 0%.

**Q.** And the “Population Membrane Permeable-Phenotype (%)” value [1]?
**A.** Its value is 2.4% and 1.12%.

**Q.** What about the “Population Mitochondria Different-Phenotype (%)” value [1] of the same molecule?
**A.** The value was 12.8% and 16.2%.

**Q.** And the “Population Mitotic Cells (%)” value [1]?
**A.** Its value is 90.54% and 88.24%.

**Q.** And the “Population Normal (%)” value [1]?
**A.** Its value is 100%.

**Q.** What about the “Population Pyknosed Nuclei (%)” value [1] of the same molecule?
**A.** Its value is 32.46% and 14.91%.

**Q.** What about the “Population Tubulin-Different-Phenotype (%)” value [1] of the same molecule?
**A.** Its value is 20.8% and 30.73%.

**Q.** What about the “Total Cell Count” value [1] of the same molecule?
**A.** The value was 228.

**Q.** What about the “Population Apoptotic (%)” value [2] of the same molecule?
**A.** The value was 12.82% and 32.5%.

**Q.** What about the “Population Fragmented Nuclei (%)” value [2] of the same molecule?
**A.** The value was 12.81% and 6.25%.

**Q.** And the “Population Healthy Nuclei (%)” value [2]?
**A.** Its value is 54.96% and 65.97%.

**Q.** And the “Population Hoechst High Intensity Objects (%)” value [2]?
**A.** Its value is 0%.

**Q.** And the “Population Membrane Permeable-Phenotype (%)” value [2]?
**A.** Its value is 12.03% and 4.21%.

**Q.** What about the “Population Mitochondria Different-Phenotype (%)” value [2] of the same molecule?
**A.** Its value is 33.83% and 24.74%.

**Q.** What about the “Population Mitotic Cells (%)” value [2] of the same molecule?
**A.** The value was 87.18% and 67.5%.

**Q.** And the “Population Normal (%)” value [2]?
**A.** Its value is 100%.

**Q.** What about the “Population Pyknosed Nuclei (%)” value [2] of the same molecule?
**A.** Its value is 32.23% and 27.78%.

**Q.** What about the “Population Tubulin-Different-Phenotype (%)” value [2] of the same molecule?
**A.** Its value is 69.92% and 80%.

**Q.** And the “Total Cell Count” value [2]?
**A.** Its value is 242 and 288.

**Q.** And the “Population Fragmented Nuclei (%)” value [3]?
**A.** Its value is 7.69% and 4.15%.

**Q.** And the “Population Healthy Nuclei (%)” value [3]?
**A.** Its value is 73.68% and 82.16%.

**Q.** And the “Population Hoechst High Intensity Objects (%)” value [3]?
**A.** The value was 0%.

**Q.** What about the “Population Membrane Permeable-Phenotype (%)” value [3] of the same molecule?
**A.** The value was 2.2% and 3.03%.

**Q.** What about the “Population Mitochondria Different-Phenotype (%)” value [3] of the same molecule?
**A.** Its value is 9.34% and 7.58%.

**Q.** What about the “Population Mitotic Cells (%)” value [3] of the same molecule?
**A.** The value was 93.48% and 78.79%.

**Q.** What about the “Population Normal (%)” value [3] of the same molecule?
**A.** The value was 100%.

**Q.** And the “Population Pyknosed Nuclei (%)” value [3]?
**A.** The value was 18.62% and 13.69%.

**Q.** What about the “Population Tubulin-Different-Phenotype (%)” value [3] of the same molecule?
**A.** Its value is 22.53% and 32.32%.

**Q.** And the “Total Cell Count” value [3]?
**A.** The value was 247 and 241.

**Q.** And the “Population Apoptotic (%)” value [4]?
**A.** The value was 20.78% and 46.67%.

**Q.** And the “Population Fragmented Nuclei (%)” value [4]?
**A.** Its value is 6.59% and 4.58%.

**Q.** What about the “Population Healthy Nuclei (%)” value [4] of the same molecule?
**A.** The value was 63.57% and 79.58%.

**Q.** What about the “Population Hoechst High Intensity Objects (%)” value [4] of the same molecule?
**A.** The value was 0%.

**Q.** What about the “Population Membrane Permeable-Phenotype (%)” value [4] of the same molecule?
**A.** The value was 6.1% and 8.41%.

**Q.** And the “Population Mitochondria Different-Phenotype (%)” value [4]?
**A.** The value was 37.8% and 22.57%.

**Q.** And the “Population Mitotic Cells (%)” value [4]?
**A.** The value was 79.22% and 53.33%.

**Q.** What about the “Population Normal (%)” value [4] of the same molecule?
**A.** Its value is 100%.

**Q.** What about the “Population Pyknosed Nuclei (%)” value [4] of the same molecule?
**A.** Its value is 29.84% and 15.85%.

**Q.** What about the “Population Tubulin-Different-Phenotype (%)” value [4] of the same molecule?
**A.** Its value is 85.37% and 84.07%.

**Q.** What about the “Total Cell Count” value [4] of the same molecule?
**A.** Its value is 258 and 284.

**Q.** And the “Population Apoptotic (%)” value [5]?
**A.** The value was 53.33% and 35.71%.

**Q.** What about the “Population Fragmented Nuclei (%)” value [5] of the same molecule?
**A.** Its value is 8.78% and 7.97%.

**Q.** And the “Population Healthy Nuclei (%)” value [5]?
**A.** The value was 85.5% and 86.45%.

**Q.** And the “Population Hoechst High Intensity Objects (%)” value [5]?
**A.** Its value is 0%.

**Q.** And the “Population Membrane Permeable-Phenotype (%)” value [5]?
**A.** The value was 0% and 4.61%.

**Q.** And the “Population Mitotic Cells (%)” value [5]?
**A.** The value was 46.67% and 64.29%.

**Q.** And the “Population Normal (%)” value [5]?
**A.** Its value is 100%.

**Q.** What about the “Population Pyknosed Nuclei (%)” value [5] of the same molecule?
**A.** The value was 5.73% and 5.58%.

**Q.** What about the “Total Cell Count” value [5] of the same molecule?
**A.** The value was 262 and 251.

**Q.** And the “Population Apoptotic (%)” value [6]?
**A.** Its value is 35.29% and 73.91%.

**Q.** And the “Population Fragmented Nuclei (%)” value [6]?
**A.** Its value is 11.83% and 8.67%.

**Q.** What about the “Population Healthy Nuclei (%)” value [6] of the same molecule?
**A.** The value was 83.6% and 83.67%.

**Q.** And the “Population Hoechst High Intensity Objects (%)” value [6]?
**A.** The value was 0%.

**Q.** And the “Population Membrane Permeable-Phenotype (%)” value [6]?
**A.** Its value is 2.89% and 5.58%.

**Q.** What about the “Population Mitochondria Different-Phenotype (%)” value [6] of the same molecule?
**A.** Its value is 6.75% and 12.75%.

**Q.** And the “Population Mitotic Cells (%)” value [6]?
**A.** Its value is 64.71% and 26.09%.

**Q.** And the “Population Normal (%)” value [6]?
**A.** Its value is 100%.

**Q.** And the “Population Pyknosed Nuclei (%)” value [6]?
**A.** Its value is 4.57% and 7.67%.

**Q.** And the “Population Tubulin-Different-Phenotype (%)” value [6]?
**A.** The value was 53.05% and 80.48%.

**Q.** What about the “Total Cell Count” value [6] of the same molecule?
**A.** Its value is 372 and 300.
